Consider 3 molecules from paper PMC2711989 (Cancer research, 2009).

The test system of one data set is BxPC-3 tumor. Kind of data set: MicroPET imaging of the BxPC-3 xenograft model. The class given is in vivo, mice. The note with it: for SUVmax in BxPC-3 tumor: mean ± SD, n = 3 animals.
For data set [1], the system named is DX3puroβ6 (αvβ6-positive) and DX3puro (αvβ6-negative) xenografts. In words: Biodistribution in the DX3puro/DX3puroβ6 xenograft model. Format: in vivo, mice. The procedure, abridged:
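Each male athymic nude mouse (nu/nu) carried both xenografts: 3 × 10^6 DX3puroβ6 (αvβ6-transduced) and 3 × 10^6 DX3puro (control) melanoma cells in serum-free DMEM, injected s.c. on opposite shoulder flanks. Studies began at a tumor diameter of ∼0.5 cm. Radiotracers (∼15 to 30 μCi) were given in saline/PBS, n = 3 per time point. Uptake was expressed as decay-corrected %ID/g, mean ± SD.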

A short description of data set [2]: Biodistribution in the BxPC-3 xenograft model. Format: in vivo, mice. Particulars: male, athymic nude (nu/nu), mouse, BxPC-3 tumor, iv, total radioactivity. A digest of the protocol:
(§1)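 Male athymic nude mice (nu/nu) received 1.5 × 10^6 BxPC-3 cells s.c. in the left shoulder region, in 1:1 serum-free DMEM/MatriGel. Studies began at a tumor diameter of ∼0.5 cm. Radiotracers (∼15 to 30 μCi) were given in saline/PBS, n = 3 per time point. Tumor and tissue radioactivity was expressed as decay-corrected %ID/g, mean ± SD. Significance was tested by two-tailed Student's t-test.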

The test system of a further data set is BxPC-3 xenograft. Kind of data set: Biodistribution in the BxPC-3 xenograft model. Format: in vivo, mice. The procedure, abridged:
as §1

The subject of data set [3] is DX3puroβ6 (αvβ6-positive) and DX3puro (αvβ6-negative) xenografts. The note with it: previously seen, cited from earlier work.
A further data set deals with BxPC-3 cell line. Kind of data set: Radiotracer cell binding and internalization, BxPC-3 cells. The class given is cell-based, human. The note with it: BxPC-3, 1 hour, acidic wash buffer pH 2.5, 4°C. A digest of the protocol: (§2)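 3.75 × 10^6 cells were incubated with 0.2 μCi radiotracer in serum-free medium, pH 7.2, over a time course or for 1 h, n = 4 per cell line per time point. Bound fraction was γ-counted as cell pellet vs supernatant. Acid wash (0.2 mol/L sodium acetate, 0.5 mol/L NaCl, pH 2.5, 4°C) then released surface activity; internalized fraction was pellet vs released activity.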

In the next data set the test system is DX3puroβ6 cell line. In words: Radiotracer cell binding and internalization, DX3puroβ6 cells. The class given is cell-based, human. Particulars: DX3puroβ6, 1 hour, acidic wash buffer pH 2.5, 4°C. The procedure, abridged:
as §2

Read-outs that look alike come from different tables or passages of the source. Some results are limits rather than exact numbers.

As for `O=C[C@H]([18F])[C@@H](O)[C@H](O)[C@H](O)CO` [[^18F]FDG, 2-[^18F]fluoro-2-deoxy-D-glucose, reference compound], the “SUVmax in BxPC-3 tumor” value in the data set on BxPC-3 tumor (1 h p.i.) is 0.62 ± 0.13. Further, in the data set on BxPC-3 tumor (BxPC-3 xenograft bearing mice), the “detection of BxPC-3 tumors by PET” value is “failed in all animals to detect the BxPC-3 tumors”.

For orientation: tissue uptake means the share of the injected amount in each gram of the tissue. As to `CC(C)C[C@H](NC(=O)[C@H](CC(=O)O)NC(=O)CNC(=O)[C@H](CCCNC(=N)N)NC(=O)[C@H](CC(C)C)NC(=O)[C@H](CC(N)=O)NC(=O)[C@@H]1CCCN1C(=O)[C@@H](NC(=O)[C@H](C)NC(=O)[C@H](CC(N)=O)NC(=O)CCOCCOCCOCCOCCOCCOCCOCCOCCOCCOCCOCCOCCOCCOCCOCCOCCOCCOCCOCCOCCOCCOCCOCCOCCOCCOCCOCCOCCNC(=O)CCOCCOCCOCCOCCOCCOCCOCCOCCOCCOCCOCCOCCOCCOCCOCCOCCOCCOCCOCCOCCOCCOCCOCCOCCOCCOCCOCCOCCNC(=O)c1ccc(F)cc1)C(C)C)C(=O)N[C@@H](CCC(N)=O)C(=O)N[C@H](C(=O)N[C@@H](CC(C)C)C(=O)N[C@@H](C)C(=O)N[C@@H](CCC(N)=O)C(=O)N[C@@H](CCCCN)C(=O)N[C@H](C(=O)N[C@@H](C)C(=O)N[C@@H](CCCNC(=N)N)C(=O)N[C@H](C(N)=O)[C@@H](C)O)C(C)C)C(C)C` [[^18F]FBA-(PEG28)2-A20FMDV2], the “maximal αvβ6-positive/-negative xenograft uptake ratio” value in data set [1] is recorded as 9.2 :1. Further, in data set [2], the tissue uptake at 1 h was 1.57 ± 0.25 %ID/g and the tissue uptake at 4 h amounted to 2.08 ± 0.37 %ID/g. In addition, in the data set with BxPC-3 xenograft (1 h), the BxPC-3/blood ratio is given as 9.0 :1, the BxPC-3/muscle ratio is given as 4.1 :1 and the BxPC-3/pancreas ratio is 5.6 :1. In the data set on BxPC-3 xenograft (4 h), the BxPC-3/blood ratio is recorded as 150 :1, the BxPC-3/muscle ratio is on record as 4.4 :1 and the BxPC-3/pancreas ratio is reported as 4.4 :1. For the same molecule, in the data set on BxPC-3 tumor (15min), the “SUVmax in BxPC-3 tumor” value is given as 0.99 ± 0.18. Further, the “SUVmax in BxPC-3 tumor” value in the data set with BxPC-3 tumor (1 h p.i.) is 0.79 ± 0.24. The “SUVmax in BxPC-3 tumor” value in the data set with BxPC-3 tumor (4 h) is listed as 0.59 ± 0.20.

On to `CC(C)C[C@H](NC(=O)[C@H](CC(=O)O)NC(=O)CNC(=O)[C@H](CCCNC(=N)N)NC(=O)[C@H](CC(C)C)NC(=O)[C@H](CC(N)=O)NC(=O)[C@@H]1CCCN1C(=O)[C@@H](NC(=O)[C@H](C)NC(=O)[C@H](CC(N)=O)NC(=O)c1ccc(F)cc1)C(C)C)C(=O)N[C@@H](CCC(N)=O)C(=O)N[C@H](C(=O)N[C@@H](CC(C)C)C(=O)N[C@@H](C)C(=O)N[C@@H](CCC(N)=O)C(=O)N[C@@H](CCCCN)C(=O)N[C@H](C(=O)N[C@@H](C)C(=O)N[C@@H](CCCNC(=N)N)C(=O)N[C@H](C(N)=O)[C@@H](C)O)C(C)C)C(C)C` [[^18F]FBA-A20FMDV2, 4-[^18F]fluorobenzoyl A20FMDV2], for which the “uptake in αvβ6-positive DX3puroβ6 tumor” value is 0.66 ± 0.09 % ID/g in data set [3] (1 h p.i.) and 0.06 ± 0.00 % ID/g in data set [3] (4 h p.i.). For the same molecule, the “fraction of bound radioactivity internalized” value in the data set on BxPC-3 cell line and in the data set with DX3puroβ6 cell line was “less than half” throughout. Further, the tissue uptake at 1 h in data set [2] was found to be 0.69 ± 0.19 %ID/g. Besides, the tissue uptake at 4 h in data set [2] was determined as 0.12 ± 0.03 %ID/g. Also, the BxPC-3/blood ratio in the data set with BxPC-3 xenograft (1 h) is 3.3 :1; in the data set with BxPC-3 xenograft (4 h) it was 7.0 :1. Also, the BxPC-3/muscle ratio in the data set with BxPC-3 xenograft (1 h) is listed as 1.3 :1; in the data set with BxPC-3 xenograft (4 h) it was 2.5 :1. Moreover, in the data set with BxPC-3 xenograft (4 h), the BxPC-3/pancreas ratio is listed as 9.5 :1. Also, the “SUVmax in BxPC-3 tumor” value is reported as 0.50 ± 0.22 in the data set with BxPC-3 tumor (15min), 0.22 ± 0.11 in the data set with BxPC-3 tumor (1 h p.i.) and less than 0.05 in the data set with BxPC-3 tumor (4 h).
